Screens as filed in PubChem.
SENP7 inh – inhibitors of human SENP7 protease | hit rate 1.5% among 330,000 | recombinant SENP7, Z-RLRGG-aminoluciferin luminescence, 40 min | AID 434973 | inhibition, % at 5 µM | Q9BQF6;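 active = inhibition above about 50% at the single test dose, limit read from the data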;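 note: plate controls were DMSO with enzyme for no effect and no enzyme buffer wells for full effect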
SENP6 inh – inhibitors of human SENP6 protease; Recombinant SENP6 catalytic domain, aminoluciferin luminescence; hit rate 1.8% among 330,000; inhibition, % at 10 µM; Q9GZR1;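 active = inhibition above about 50% at the single tested dose, limit read from the data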;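 note: plate controls were DMSO wells with enzyme for no effect and DMSO wells lacking enzyme for full effect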
SENP8 block-1 – blocks human SENP8 cleavage of Nedd8 substrate; Q96LD8; recombinant SENP8, Nedd8 substrate fluorescence; inhibition, % at 20 µM; hit rate 0.64% among 360,000; in the data active = inhibition mostly above about 40%, no sharp cut-off; inactive = mostly below about 27%
Target sequence (Q96LD8 whole entry, looked up): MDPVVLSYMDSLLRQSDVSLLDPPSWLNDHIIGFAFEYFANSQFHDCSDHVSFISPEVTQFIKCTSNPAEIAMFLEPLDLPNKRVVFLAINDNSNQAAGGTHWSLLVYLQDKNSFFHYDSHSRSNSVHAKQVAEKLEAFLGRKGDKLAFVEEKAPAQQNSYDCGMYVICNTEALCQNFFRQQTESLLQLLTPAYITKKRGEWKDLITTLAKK
SENP1 inh – inhibitors of human SENP1 SUMO protease catalytic domain; inhibition, % at 10 µM; Q9P0U3; hit rate 0.21% among 360,000; recombinant SENP1 catalytic domain, CyPet-SUMO1-YPet FRET cleavage; AID 624204;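 active = inhibition at least 30% at 10 µM, raw YFP signal under a set limit, fluorescence ratio 0.5 to 1.5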;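 note: 0% = enzyme with DMSO and 100% = no enzyme wells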
Target sequence (Q9P0U3 419-644 limits assumed): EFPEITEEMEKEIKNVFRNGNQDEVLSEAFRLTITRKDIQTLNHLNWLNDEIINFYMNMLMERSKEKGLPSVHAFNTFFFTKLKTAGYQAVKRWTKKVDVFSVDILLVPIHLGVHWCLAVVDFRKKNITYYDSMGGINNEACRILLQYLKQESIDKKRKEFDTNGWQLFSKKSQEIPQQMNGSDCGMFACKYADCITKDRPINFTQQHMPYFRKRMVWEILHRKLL
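material = recombinant human SENP1 catalytic domain, His6-tagged | quantity = 20 pM enzyme | reagent = 25 nM SUMO1 FRET substrate | compound dosing = 10 µM single point, 0.5% DMSO | timing = 50 min enzyme reaction, room temperature, light-protected | detection = FRET, CFP and YFP emission | control set = no-enzyme low, enzyme-DMSO high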
SENP8 block-2 – SENP8 protease inhibition; hit rate 1.2% among 330,000; inhibition, % at 10 µM; Q96LD8; purified SENP8, Z-RLRGG-aminoluciferin cleavage, luminescence; in the data active = inhibition above about 50%
SENP8 confirm – confirmation of human SENP8 protease inhibitors; shares compounds with SENP7 inh; Recombinant SENP8, Z-RLRGG-aminoluciferin luminescence, 60 min; inhibition, % at 12.5 µM; hit rate 40% among 6,200; AID 488912;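 active = mean inhibition across replicates above about 50%, limit read from the data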
SENP6 confirm – confirmation of human SENP6 protease inhibitors | shares compounds with SENP7 inh | recombinant SENP6, Z-RLRGG-aminoluciferin luminescence | inhibition, % at 12.5 µM | hit rate 58% among 6,200 | AID 488915
SENP7 confirm – human SENP7 inhibition, confirmed. shares compounds with SENP7 inh. recombinant SENP7, Z-RLRGG-aminoluciferin luminescence, 40 min. inhibition, % at 12.5 µM. hit rate 69% among 6,200. AID 488917
Casp3 select – inhibits human caspase-3 in SENP selectivity test | inhibition, % at 12.5 µM | purified caspase-3, Z-DEVD-aminoluciferin luminescence, 60 min | hit rate 60% among 6,200 | shares compounds with SENP7 inh | AID 488918;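 active = mean inhibition above about 50%, limit read from the data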;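 note: plate controls were enzyme with DMSO for no effect and wells without caspase-3 for full effect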
Target sequence (P42574 28-227 limits assumed): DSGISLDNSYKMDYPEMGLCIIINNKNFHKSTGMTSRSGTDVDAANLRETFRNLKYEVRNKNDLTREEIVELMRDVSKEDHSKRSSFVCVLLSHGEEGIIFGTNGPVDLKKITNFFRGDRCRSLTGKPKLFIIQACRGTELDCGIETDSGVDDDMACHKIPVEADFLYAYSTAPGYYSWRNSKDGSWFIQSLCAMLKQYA
Luc interf – interferes with luciferase luminescence in SENP counter-screen | Pre-incubated SENP8/Z-RLRGG-aminoluciferin, luciferase luminescence interference | hit rate 39% among 6,200 | shares compounds with SENP7 inh | AID 488919 | inhibition, % at 12.5 µM;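 active = mean inhibition above about 50% when retested at one dose, limit read from the data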;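 note: plate controls were DMSO wells with completed reaction for no effect and substrate without enzyme for full effect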
* = called active by the depositor; nt = not tested or not shown. Sampled rows, rich in hits. Any-hit rate of the full collection: about 2.5%.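 Rule for the calls, unless noted: active = mean inhibition above about 50% in the one-dose retest (limit read from the data); inactive = the rest.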

SMILES	SENP7 inh	SENP6 inh	SENP8 block-1	SENP1 inh	SENP8 block-2	SENP8 confirm	SENP6 confirm	SENP7 confirm	Casp3 select	Luc interf
COC(=O)CNC(=O)CN1C(=O)N(c2ccc(Cl)cc2)C(N(O)C(=O)Nc2ccc(Cl)cc2)C1(C)C (stereo not given)	4	-6	1	-2	1	nt	nt	nt	nt	nt
CC(C)[C@@H](CO)NC(=O)c1ccc2c3n(nc2c1)-c1ccccc1CO3	50	84*	-123	1	82*	91*	91*	98*	95*	62*
CC(=O)Nc1ccc(-c2cc(NC(C)=O)n(-c3ccccc3)n2)cc1	-11	-12	-27	3	-2	nt	nt	nt	nt	nt
Cc1cccc(C)c1NC(=O)C(C)Sc1n[nH]c(-c2ccncc2)n1 (stereo not given)	0	-3	10	-3	2	nt	nt	nt	nt	nt
O=C(CCN1C(=O)/C(=C/c2ccco2)SC1=S)Nc1ccc(C(=O)O)c(O)c1	5	-8	24	0	3	nt	nt	nt	nt	nt
CCCCC[C@H](C)N1C[C@@H](COCc2ccccc2)Oc2cc(N3CCC[C@H]3C(N)=O)ccc2S1(=O)=O	nt	nt	15	4	nt	nt	nt	nt	nt	nt
Cc1nn(-c2ccccc2)c(Cl)c1/C=N/NC(=O)c1ccn[nH]1	38	17	7	0	23	nt	nt	nt	nt	nt
Cc1ccc(Nc2nc(-c3cccnc3)cs2)cc1C	58*	74*	4	4	55*	10	68*	88*	36	13
Cn1cccc1C(=O)C(=O)Nc1ccc(Cl)cc1	95*	90*	23	1	86*	93*	93*	100*	90*	57*
Cc1cccc(C)c1NC(=O)C(C1CC1)n1c(-c2ccc(=O)[nH]c2)nc2ccccc21 (stereo not given)	nt	nt	-11	1	nt	nt	nt	nt	nt	nt
CC(=O)Nc1ccc(NC(=O)c2ccccc2F)cc1	1	6	10	2	-3	nt	nt	nt	nt	nt
Cc1ccc(-c2csc(NC(=O)/C=C/c3ccco3)c2C(=O)O)cc1	72*	86*	2	-26	89*	68*	97*	101*	96*	67*
COc1ccc(-c2cc(=O)c3cc(O)ccc3o2)cc1	78*	69*	3	4	53*	-21	47	87*	73*	47
O=C(Nc1cccc2ccccc12)N1CC=CCC1	42	65*	-426	-2	14	-6	-5	-11	1	2
CSCCC(NC(=O)OC(C)(C)C)C(=O)Oc1ccc2c(=O)c(-c3ccc4c(c3)OCCO4)coc2c1 (stereo not given)	48	62*	-208	-4	33	14	18	58*	76*	13
Cc1cc(C)n(CCc2nc(-c3ccc(-c4ccccc4)cc3)cs2)n1	80*	83*	4	1	19	27	50	68*	36	21
CN(C)c1nc(-c2ccccc2)c2cnn(Cc3ccccc3)c2n1	9	-12	-287	-100	4	nt	nt	nt	nt	nt
CCN(CC)C(=O)COc1ccc(-c2ccccc2)cc1	60*	70*	22	1	46	55*	55*	82*	73*	66*
Cc1nc2ccccc2c(=O)n1NC(=O)COc1ccccc1	57*	-9	6	1	-7	9	6	13	7	5
Cc1cnc2c(c1)C(=O)c1ccccc1-2	2	-14	18	-1	-4	nt	nt	nt	nt	nt
O=C(CNC(=O)c1ccccc1F)c1ccccc1	51*	54*	11	1	27	44	43	81*	79*	53*
COc1cc(C(=O)Nc2nc3ccc(S(C)(=O)=O)cc3s2)cc(OC)c1C	0	9	-258	-4	2	nt	nt	nt	nt	nt
CC(C)c1ccc(NC2CCCN(C(=O)CN3CCCCC3=O)C2)cc1 (stereo not given)	nt	nt	10	0	nt	nt	nt	nt	nt	nt
CC(=O)Nc1cnc(NC(=O)c2cccc(F)c2)cc1C	7	4	1	0	-11	nt	nt	nt	nt	nt
CCOc1cc2c(C#N)c(N3CCNCC3)nc(N)c2c(N)n1	47	88*	-326	-92	37	-8	-4	-8	2	1
SMILES	SENP7 inh	SENP6 inh	SENP8 block-1	SENP1 inh	SENP8 block-2	SENP8 confirm	SENP6 confirm	SENP7 confirm	Casp3 select	Luc interf
Cc1ccc(-c2noc(-c3cc4ccccc4oc3=O)n2)cc1	-5	18	-448	-5	0	nt	nt	nt	nt	nt
CN(c1ccccc1)c1ccc(/C=N/N2CCOCC2)cc1	31	52*	-21	0	34	44	43	79*	49	31
Fc1ccc(-c2nc(-c3cnccn3)no2)c(Cl)c1	85*	88*	13	0	81*	85*	85*	96*	94*	50
c1ccc(Nc2nc(-c3ccccc3)ns2)cc1	83*	77*	10	-1	60*	-5	53*	92*	47	8
CCN1CCN(C2=C(NS(=O)(=O)c3ccc(Br)cc3)C(=O)c3ccccc3C2=O)CC1	42	64*	27	-18	43	25	45	10	12	0
O=C(Nc1cccc([N+](=O)[O-])c1)c1ccc(-c2ccccc2)cc1	-13	-6	14	3	-1	nt	nt	nt	nt	nt
C=CCCN(Cc1ccccc1)S(=O)(=O)c1cc(Br)ccc1Br	3	-6	6	-2	1	nt	nt	nt	nt	nt
COc1ccc(-c2ncn(CCC#N)c2[N+](=O)[O-])cc1	-2	3	6	2	-3	nt	nt	nt	nt	nt
Cc1cccc(NC(=O)c2nc[nH]c2C(=O)NCC(=O)OC(C)(C)C)c1	1	-1	4	0	-7	nt	nt	nt	nt	nt
CCn1c(/C=C/c2cc[n+](C)cc2)nc2ccccc21	3	8	-436	-24	9	nt	nt	nt	nt	nt
COc1cccc(/C=N/Nc2snc(SC)c2C#N)c1	0	37	-205	6	5	nt	nt	nt	nt	nt
O=C(Nc1cccnc1)c1cc2c(ccc3ccccc32)o1	82*	67*	-18	4	61*	11	56*	56*	62*	6
N#Cc1c(NC(=O)c2ccccc2)sc2c1CCCCC2	56*	74*	-39	-6	51*	10	20	24	20	26
CCOC(=O)c1cccc(NC(=O)c2cccs2)c1	2	5	11	1	-14	nt	nt	nt	nt	nt
COc1ccc(/C(C)=N/OCC(=O)Nc2nc3ccccc3s2)cc1OC	30	53*	0	-21	36	40	34	64*	21	34
Cc1ccc(C(=O)Nc2ccc(Cl)cn2)cc1	59*	75*	16	0	59*	48	64*	90*	78*	36
